APP 5'UTR act: activators of APP 5'UTR luciferase reporter, primary screen, SH-SY5Y cells; activation, % at 2 µM; SH-SY5Y APP 5'UTR luciferase reporter, luminescence; zero percent = DMSO vehicle wells; 1% of 190,000 active;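 active = activation above a set limit, based on mean plus 3 SD of controls, cut at about 140% in these data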
Wee1 stabilizer: Wee1 degradation inhibitors, primary screen, cell-based, HeLa, Wee1K328M-luciferase, luminescence. Wee1-like protein kinase (Homo sapiens), P30291. HeLa Luc-Wee1K328M stability; 100% = proteasome inhibitor MG132 effect. reporter increase, % at 5 µM. 1.2% of 220,000 active;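 active = activation above the mean of all tested compounds plus 3 SD, set per screening run, cut at about 8.8% in these data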;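 note: cells exposed to compound for 20 h before luminescence read; 0% = DMSO alone and 100% = MG132 at 30 µM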
NF-kB expr up: activators of NF-kB expression in neurons, primary screen, cell-based, HTS; human neuronal cells, NF-kB reporter expression; active compounds read high; fold change at 12.5 µM; 1.6% of 190,000 active; AID 1239, 2008; in the data active = fold change above about 3.3
STAT1 activator: STAT1 signaling activators, primary screen, cell-based, HTS, luciferase reporter. NIH 3T3 STAT1-luciferase reporter, IFN-gamma, luminescence; 100% = IFN-gamma alone, no compound. activation (% of control), % at 5.5 µM. 2.6% of 200,000 active;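 active = activation above the screen-wide mean activation plus 3 SD, cut at about 130% in these data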;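 note: raw ratio to IFN-gamma control signal so 100% means no change and 0% no light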
p97 inhibitor: inhibitors of human p97 ATPase, primary screen, biochemical; recombinant p97 ATPase, Kinase-Glo ATP luminescence, 3 h; inhibition, % at 8 µM; 0.42% of 220,000 active; in the data active = inhibition above about 15%;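 note: 0% = DMSO vehicle and 100% = wells lacking enzyme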
MDM2 E3 inh: MDM2-luciferase reporter signal enhancers, primary screen, MDM2 E3 ligase inhibitor project, cell-based, luminescence, 1536-well | cell-based MDM2 ubiquitination luciferase reporter, 2 h; 0 = plate control, 100 = twice control, blank-subtracted | signal enhancement, % at 5 µM | 0.11% of 210,000 active | AID 1230, 2008;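 active = signal enhancement of 30% or more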;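 note: luminescence tracks abundance of the self-degrading MDM2-luciferase fusion protein; higher signal means inhibition of MDM2 E3 ligase activity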
Target sequence (Q00987 whole entry, looked up, the tested form may be a part): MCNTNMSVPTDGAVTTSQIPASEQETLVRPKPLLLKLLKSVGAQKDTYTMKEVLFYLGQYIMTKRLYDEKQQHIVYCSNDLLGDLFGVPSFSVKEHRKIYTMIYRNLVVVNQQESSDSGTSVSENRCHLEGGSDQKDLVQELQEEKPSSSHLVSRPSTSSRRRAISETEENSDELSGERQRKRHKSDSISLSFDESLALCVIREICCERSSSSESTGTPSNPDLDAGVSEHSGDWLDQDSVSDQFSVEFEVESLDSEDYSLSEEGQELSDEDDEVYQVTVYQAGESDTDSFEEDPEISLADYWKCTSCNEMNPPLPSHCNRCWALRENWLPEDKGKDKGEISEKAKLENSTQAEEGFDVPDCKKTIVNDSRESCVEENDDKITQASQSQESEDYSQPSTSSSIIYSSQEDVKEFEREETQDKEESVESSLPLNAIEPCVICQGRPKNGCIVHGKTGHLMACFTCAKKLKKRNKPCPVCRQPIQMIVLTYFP
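Assay system: mammalian cells stably expressing self-ubiquitinating, self-degrading MDM2 E3–luciferase fusion. Quantity: 2000 cells in each well. Medium: DMEM culture medium. Compound dosing: single-point 5 µM. Timing: cell settling 4 h, compound treatment 2 h, both 37 °C. Technique: luciferase luminescence. Read-out basis: percent signal gain over controls, blank-subtracted. Benchmarks: plate controls and plate blanks.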
Starred values were filed as active, the others as inactive; nt = no result shown. The list is not random: actives were taken first. Their share in the collection is about 4.6%.

SMILES	APP 5'UTR act	Wee1 stabilizer	NF-kB expr up	STAT1 activator	p97 inhibitor	MDM2 E3 inh
O=C(CNC(=O)c1ccc(-c2ccccc2)cc1)OCc1c(Cl)cccc1Cl	1.8	0.0	1.11	103.5	3.0	13.4
COc1ccc(C(=O)Nc2ccc(N3CCN(C(=O)c4ccccc4)CC3)cc2)cc1[N+](=O)[O-]	2.9	0.4	1.02	97.1	-1.8	-12.1
C=C(C)C1CC=C(C)/C(=N/NC(=O)c2cccs2)C1 (centres undefined)	63.0	-3.0	3.18	129.2*	2.2	-5.5
FC(F)(F)c1ccc(N=Cc2sc(N3CCOCC3)nc2-c2ccccc2)cc1	-3.5	2.2	1.05	104.1	0.2	-22.4
CCCc1cc(=O)[nH]c(SCC(=O)NC2CCCc3ccccc32)n1 (centres undefined)	nt	0.7	nt	nt	1.1	nt
CSc1cccc(NC(=S)NCCCN2CCN(c3ccc(F)cc3)CC2)c1	1.7	-0.7	0.86	92.5	-2.3	-7.5
Cc1sc(NC(=O)c2ccc(F)cc2)c(CN2CCCCCC2)c1C	46.2	-0.9	1.35	131.2*	3.7	-10.4
COc1cc(CN2CCCC(CO)(Cc3cccc(Cl)c3)C2)cc2c1OCO2 (centres undefined)	-18.2	-0.4	1.14	98.5	-0.4	-9.6
Cc1ccc(OCc2csc(N)n2)cc1	48.7	-0.7	2.2	130.6*	-4.2	-18.5
CN(CCC(=O)Nc1ccc2c(c1)OCO2)Cc1ccccc1	8.6	10.1*	1.32	102.1	6.4	-3.1
O=[N+]([O-])c1ccc2nc(-c3ccccc3)oc2c1	52.9	4.4	2.15	148.1*	-2.1	-10.0
COc1ccc(S(=O)(=O)NN(C)C(=O)c2nn(-c3ccccc3)ccc2=O)cc1	-17.6	0.2	0.87	100.2	0.6	-12.6
Cc1ccc2nc(NC(=O)COC(=O)c3ccncc3)sc2c1	24.7	3.5	1.85	123.2	3.5	0.6
CCCc1cc(C(=O)Nc2ccc(F)cc2F)no1	33.6	-0.2	1.86	130.0*	6.8	-14.9
COC(=O)c1ccc2nc(NC(=O)C(C)C)sc2c1	96.5	2.1	6*	134.4*	-6.4	-16.8
CCCc1c(C)c2ccc(OCC(C)=O)cc2oc1=O	39.9	1.1	2.02	130.8*	-1.8	-9.3
COc1ccccc1N1C(=O)C(Cl)=C(Nc2ccccc2O)C1=O	22.9	0.4	1.65	108.0	14.0	-11.3
COc1cccc(NC(=S)NCc2ccncc2)c1	-17.7	-0.8	0.93	96.2	1.6	-9.7
COc1ccc(NC(=O)Cn2c(=O)sc3ccccc32)cc1	-16.6	0.3	0.98	89.7	2.4	-10.3
CCOc1ccccc1N1CC(C(=O)Nc2cccc(S(=O)(=O)N3CCCCC3)c2)CC1=O (centres undefined)	20.7	0.6	1.08	86.5	-3.9	-9.7
CN(C)C(CNC(=S)Nc1ccccc1Cl)c1cccnc1 (centres undefined)	-4.1	0.4	1.26	99.6	2.0	2.5
Cc1ccc(/C=N\NC(=O)C2CC(=O)N(c3ccccc3)C2)o1 (centres undefined)	nt	1.0	nt	nt	0.8	-11.4
COC(=O)c1ccc(CO/N=C/c2ccc(OC)cc2)o1	10.6	7.9	4.61*	120.6	2.7	-22.4
CCOC(=O)c1ccc(NC(=S)Nc2ccccn2)cc1	52.2	-1.3	1.7	128.8*	2.0	-3.8
COc1ccc2oc(=Nc3cc(F)ccc3F)c(C(N)=O)cc2c1	-12.6	3.7	1.11	130.6*	4.2	-0.3
SMILES	APP 5'UTR act	Wee1 stabilizer	NF-kB expr up	STAT1 activator	p97 inhibitor	MDM2 E3 inh
Nc1ccc2c(c1)Cc1cc([N+](=O)[O-])ccc1-2	7.5	0.3	1.05	133.8*	-0.4	-12.6
CC1CC(C)(C)NC(=S)N1CCCC(=O)Nc1ccc2c(c1)OCCO2 (centres undefined)	61.5	-3.1	1.24	137.1*	0.1	2.5
C=C(Cl)COc1ccc2c(CCCC)cc(=O)oc2c1	1.6	9.3*	1.22	101.8	-3.3	-16.7
CC(=O)c1c(C)[nH]c(C(=O)OCc2ccccc2)c1C	50.2	1.4	2.17	141.6*	1.5	-13.1
COc1cc(OC)cc(C(=O)NCC(=O)OCC(=O)C(C)(C)C)c1	7.1	-2.2	1.48	104.3	4.7	nt
CN(C)c1ccc(C(=S)NCc2ccco2)cc1	96.9	-4.4	8.07*	133.7*	5.0	-64.4
N#C/C(=C/c1cccs1)c1nc2ccccc2[nH]1	68.5	6.6	1.65	144.6*	5.3	-5.8
Nc1c(C(=O)Nc2ccc(F)cc2)sc(=S)n1-c1ccccc1F	57.9	2.1	1.66	130.9*	8.2	-51.8
c1ccc(CSc2nnc(NC3=NCCCCC3)s2)cc1	71.9	2.5	2.94	139.6*	-5.0	-10.1
O=C(NCC1CCCO1)C1CCN(C2CCN(C3CCCCCC3)CC2)CC1 (centres undefined)	-5.3	-1.5	0.94	93.0	1.3	-17.6
CC1=C(C(=O)Nc2ccc(C)cc2C)C(c2ccc(C)o2)NC(=S)N1 (centres undefined)	-18.8	1.2	1.02	97.9	1.4	2.8
CCN(CC)CCn1c2ccccc2c2cnc(N)c(C#N)c21	-19.2	0.3	0.89	176.0*	-1.8	-28.9
Cc1ccccc1-c1nnc(-c2cccs2)o1	73.3	-0.2	2.07	144.2*	0.8	-15.2
COc1ccccc1NC(=O)CCC(=O)OCc1cccc([N+](=O)[O-])c1	6.9	-1.2	1.02	101.2	2.7	-4.3
COc1ccccc1Nc1nnc(SCC2CCCCO2)s1 (centres undefined)	176.2*	3.5	5.17*	86.5	-11.7	-32.2
CCC1CCC(C(=O)NC(CCSC)C(=O)NCCN(CC(C)C)CC(C)C)CC1 (centres undefined)	26.7	-1.3	0.81	96.4	0.2	2.0
Cc1ccc(N2C(=O)c3ccc(N)cc3C2=O)cc1	29.2	-0.1	3.46*	148.9*	7.7	-18.2
Nc1nc(Br)c2c(F)cccc2c1-c1ccccc1	4.7	1.2	1.15	102.8	-5.8	-13.4
COc1ccc(-n2ccc(-c3nn(-c4cccc(C(F)(F)F)c4)ccc3=O)n2)cc1	5.8	-4.0	1.18	96.5	1.8	-6.6
N/C(=N\OC(=O)c1ccc(Cl)c([N+](=O)[O-])c1)c1ccccn1	25.0	-2.5	1.79	98.7	-3.1	-6.7
N/C(=N\c1nc2ccccc2o1)NC(=O)c1ccccc1NC(=O)c1ccccc1	2.8	4.2	1.25	96.8	2.4	-14.7
O=C(Nc1cc(C(F)(F)F)ccc1-n1cnc2ccccc21)c1ccccc1	7.2	8.1	0.77	100.0	7.5	-13.5
Cc1ccc(N/C=C(/C#N)c2ccsc2)cc1	63.9	2.6	2.32	134.4*	-0.6	-7.7
Cc1ccc2[nH]c(CN3CCC(CO)(CC4CCCCO4)CC3)c(C)c2c1 (centres undefined)	2.5	3.0	0.82	100.4	0.9	-1.9
